According to PMC3148296 (Molecular pharmaceutics, 2011):

Assays:
[1] = system: 4T1 cells (αvβ3 positive); assay: In vitro photosensitizing; assay type: cell-based, Mouse; conditions: 4T1, 2 h incubation, 665 nm light 0-2 J/cm2, MTT 48 h later
Outline: (§1)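 Cells kept at 37°C in 5% CO₂ in medium with 10% FBS (4T1: RPMI-1640; A431: DMEM high glucose). Plated at 3000 cells/well and allowed to attach for 3 h. Test compound added at variable concentrations for 2 h in the dark, then replaced with drug-free medium. Irradiated with a 665 nm dye laser at 3.2 mW/cm². After 48 h in the dark: MTT for 4 h, DMSO, A570. Survival given as % of dark control; mean of 3 experiments, 6 wells each, SD.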

[2] = system: A431 cells (αvβ3 negative); assay: In vitro photosensitizing; assay type: cell-based, Human; conditions: A431, 2 h incubation, 665 nm light 0-2 J/cm2, MTT 48 h later
Outline: as §1

U87 cells = assay: In vitro cell uptake by flow cytometry; assay type: cell-based, Human
4T1 cells = assay: In vitro cell uptake by flow cytometry; assay type: cell-based, Mouse; conditions: 4T1, 2 h post incubation
4T1 tumors = assay: In vivo photosensitizing; parameters: species or system BALB/c mice; conditions: 10 mice/group
Outline: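 BALB/c mice received 1 × 10⁶ 4T1 cells s.c. in 50 μL PBS at the right shoulder. Treatment began at a mean tumor volume of 62.5 mm³ (50–70). Test compound given i.v. Unanesthetized, restrained mice were irradiated at 665 nm (1 cm² spot, 135 J/cm², 75 mW/cm²). Mice were checked daily for regrowth; volume = (L × W²)/2; mice euthanized at 400 mm³.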

Solubility in solvents = assay type: physicochemical
[3] = 0.25 μmol/kg, light at 24 h post injection

Substance	in vitro PDT efficacy among HPPH and conjugates 7, 8, 10 [1]	in vitro phototoxicity compared to HPPH [2]	cell uptake among conjugates 7, 8 and 10 (U87 cells; U87, 400 nM and 800 nM, 2 h and 4 h post-incubation, flow cytometry)	cell uptake at 4 h versus 2 h incubation (U87 cells; U87, Figure S10)	cell uptake compared with HPPH (4T1 cells)	tumor cure at day 60 (4T1 tumors; [3])	mice tumor-free on day 60 (4T1 tumors; light at 2 h post injection, Figure 7A)	dissolution in common polar solvents (Solubility in solvents)	solubility in DMSO (Solubility in solvents)	tumor cure at day 60 (4T1 tumors; 0.47 μmol/kg, light at 4 h post injection)	mice tumor-free on day 60 (4T1 tumors; light at 24 h post injection, Figure 7B)
3-devinyl-3-{1′-(hexyloxy)ethyl}pyropheophorbide-a–cyclo(RGDfK) conjugate [conjugate 7]	most effective	less effective	highest uptake	significantly more at 4h	comparable	did not produce any cures	8/10				
HPPH–cyclo(RGDfK) conjugate [conjugate 8]								unsuccessful	partly soluble		
3-(1′-hexyloxyethyl)-3-devinylpyropheophorbide-a [HPPH]						did not produce any cures				no cures	4/10
